One may read the IC50 as the concentration needed to halve the response being measured.

“And” between values parts separate entries of the source, which are not always exact repeats. Equal values may be shown once. The source made the active and inactive calls.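 The calls were made as follows: active = compounds with IC50 of 20 µM or lower; inactive = the rest.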

For this experiment, the target named is Fatty acid synthase (Homo sapiens) (UniProt P49327). Kind of experiment: inhibition of FAS-TE enzyme activity – biochemical, endpoint fluorescence, OMFH substrate, round 2, powder samples, SAR follow-up (AID 652287). The note with it: recombinant FAS-TE, OMFH fluorogenic substrate. Put shortly: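 Assay system: FAS-TE enzyme; Medium: 100 mM Tris-HCl pH 7.5 plus NaCl, TCEP, Brij35, sarcosine; Also added: fluorogenic OMFH substrate, from 60 µM 2x stock; Dosing: dose-response series, 5.5% DMSO final; Incubation: 60 min reaction, room temperature; Measured by: fluorescence endpoint, Ex 480 nm, Em 540 nm.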
Fatty acid synthase (Homo sapiens), sequence (P49327 whole entry, looked up): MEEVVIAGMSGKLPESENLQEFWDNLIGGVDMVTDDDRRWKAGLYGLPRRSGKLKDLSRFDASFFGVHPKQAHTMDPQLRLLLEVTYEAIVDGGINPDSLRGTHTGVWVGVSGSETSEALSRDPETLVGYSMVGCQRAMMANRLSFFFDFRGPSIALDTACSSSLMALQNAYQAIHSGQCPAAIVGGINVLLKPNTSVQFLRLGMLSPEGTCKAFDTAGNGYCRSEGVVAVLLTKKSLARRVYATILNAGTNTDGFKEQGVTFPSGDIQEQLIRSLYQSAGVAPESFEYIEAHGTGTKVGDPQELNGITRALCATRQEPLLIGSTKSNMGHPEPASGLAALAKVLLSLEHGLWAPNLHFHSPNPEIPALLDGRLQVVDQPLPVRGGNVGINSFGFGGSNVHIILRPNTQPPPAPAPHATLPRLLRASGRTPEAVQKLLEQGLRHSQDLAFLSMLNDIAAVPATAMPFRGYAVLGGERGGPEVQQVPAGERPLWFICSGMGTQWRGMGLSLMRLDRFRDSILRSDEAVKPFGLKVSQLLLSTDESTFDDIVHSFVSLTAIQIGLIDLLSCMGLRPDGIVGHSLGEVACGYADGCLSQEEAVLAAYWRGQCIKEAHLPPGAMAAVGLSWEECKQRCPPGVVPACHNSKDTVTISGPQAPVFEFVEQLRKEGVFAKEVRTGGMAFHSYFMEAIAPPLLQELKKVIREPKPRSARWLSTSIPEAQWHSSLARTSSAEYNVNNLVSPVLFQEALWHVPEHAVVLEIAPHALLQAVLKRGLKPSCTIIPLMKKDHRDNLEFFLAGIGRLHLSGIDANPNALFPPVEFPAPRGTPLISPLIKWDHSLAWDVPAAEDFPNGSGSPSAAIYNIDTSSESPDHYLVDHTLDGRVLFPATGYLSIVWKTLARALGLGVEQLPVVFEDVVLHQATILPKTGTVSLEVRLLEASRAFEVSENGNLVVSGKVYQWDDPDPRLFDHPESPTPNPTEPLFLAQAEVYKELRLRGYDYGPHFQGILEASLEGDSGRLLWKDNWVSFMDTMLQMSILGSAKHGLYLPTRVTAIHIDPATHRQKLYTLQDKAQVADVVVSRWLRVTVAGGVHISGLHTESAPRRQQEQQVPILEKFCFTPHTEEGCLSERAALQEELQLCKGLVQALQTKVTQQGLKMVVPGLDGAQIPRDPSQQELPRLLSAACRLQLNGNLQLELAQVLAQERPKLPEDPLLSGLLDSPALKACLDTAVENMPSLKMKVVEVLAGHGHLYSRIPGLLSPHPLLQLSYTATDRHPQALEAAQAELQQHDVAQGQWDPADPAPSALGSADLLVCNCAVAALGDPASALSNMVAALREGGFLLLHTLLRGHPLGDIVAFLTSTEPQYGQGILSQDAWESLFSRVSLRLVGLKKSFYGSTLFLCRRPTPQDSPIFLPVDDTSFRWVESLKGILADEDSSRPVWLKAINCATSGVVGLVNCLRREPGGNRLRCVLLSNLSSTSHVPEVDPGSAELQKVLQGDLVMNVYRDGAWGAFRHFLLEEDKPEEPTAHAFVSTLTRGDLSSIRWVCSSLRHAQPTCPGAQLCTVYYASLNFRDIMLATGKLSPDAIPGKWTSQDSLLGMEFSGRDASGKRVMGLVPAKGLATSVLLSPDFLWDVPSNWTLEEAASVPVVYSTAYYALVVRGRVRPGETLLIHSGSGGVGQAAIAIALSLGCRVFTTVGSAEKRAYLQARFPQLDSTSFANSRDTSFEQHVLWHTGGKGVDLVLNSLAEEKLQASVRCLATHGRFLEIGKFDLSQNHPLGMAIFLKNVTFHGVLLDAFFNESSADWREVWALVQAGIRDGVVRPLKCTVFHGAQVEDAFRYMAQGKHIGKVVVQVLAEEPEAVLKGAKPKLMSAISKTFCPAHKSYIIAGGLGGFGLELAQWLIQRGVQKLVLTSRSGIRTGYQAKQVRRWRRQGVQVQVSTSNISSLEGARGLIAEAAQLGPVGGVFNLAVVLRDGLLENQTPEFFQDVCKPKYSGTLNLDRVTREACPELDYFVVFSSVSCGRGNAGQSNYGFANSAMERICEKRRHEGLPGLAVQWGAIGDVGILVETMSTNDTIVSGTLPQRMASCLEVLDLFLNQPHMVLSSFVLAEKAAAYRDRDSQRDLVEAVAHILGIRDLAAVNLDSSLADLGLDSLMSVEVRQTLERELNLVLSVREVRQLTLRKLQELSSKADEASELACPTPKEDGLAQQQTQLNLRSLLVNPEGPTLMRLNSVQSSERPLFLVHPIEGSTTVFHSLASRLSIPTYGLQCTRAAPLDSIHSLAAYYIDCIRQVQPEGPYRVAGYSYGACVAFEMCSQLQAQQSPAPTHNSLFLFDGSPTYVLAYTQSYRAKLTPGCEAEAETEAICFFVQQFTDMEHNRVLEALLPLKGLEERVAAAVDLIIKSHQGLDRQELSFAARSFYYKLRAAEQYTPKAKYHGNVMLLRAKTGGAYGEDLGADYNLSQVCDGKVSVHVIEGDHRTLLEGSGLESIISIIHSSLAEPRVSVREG
Consider `CC1CCN(S(=O)(=O)c2ccc(-c3csc(NC(=O)C(C)C)n3)cc2)CC1`, for which the IC50 was 511 nM.

Take `CCC(CC)C(=O)Nc1nc(-c2ccc(S(=O)(=O)N(CC)CC)cc2)cs1`: the IC50 is 328 nM.

Regarding `CN(Cc1ccc(C(C)(C)C)cc1)C(=O)Cc1ccc(S(=O)(=O)N2CCOCC2)s1`, the IC50 was 343 nM. On to `CCC(CC)C(=O)Nc1nc(-c2ccc(S(=O)(=O)N3CCCC3)cc2)cs1`, for which the IC50 was 257 nM. As to `CCCCCCC(=O)Nc1nc(-c2ccc(S(=O)(=O)N3CCCC3)cc2)cs1`, the IC50 is 846 nM. With `CCCCCC(=O)Nc1nc(-c2ccc(S(=O)(=O)N3CCC(C)CC3)cc2)cs1`, the IC50 is 745 nM. As for `CCC(C)C(=O)Nc1nc(-c2ccc(S(=O)(=O)N3CCCC3)cc2)cs1` (stereo not drawn), the IC50 is 145 nM.

Turning to `CCCCCC(=O)Nc1nc(-c2ccc(S(=O)(=O)N3CCCCC3C)cc2)cs1` (stereo not drawn), the IC50 was 580 nM.

As to `CCCCCC(=O)Nc1nc(-c2ccc(S(=O)(=O)N(CC)CC)cc2)cs1`, the IC50 was 196 nM. As to `CCC(C)C(=O)Nc1nc(-c2ccc(S(=O)(=O)N3CCC(C)CC3)cc2)cs1` (stereo not drawn), the IC50 was 409 nM. Under `CCC(C)C(=O)Nc1nc(-c2ccc(S(=O)(=O)N(CC)CC)cc2)cs1` (stereo not drawn) stands 1130 nM and 154 nM; under `CCC(C)C(=O)Nc1nc(-c2ccc(S(=O)(=O)N3CCCCC3C)cc2)cs1` (stereo not drawn), 285 nM; under `CCCCC(=O)Nc1nc(-c2ccc(S(=O)(=O)N3CCCCC3C)cc2)cs1` (stereo not drawn), 382 nM.

Take `CC(C)CC(=O)Nc1nc(-c2ccc(S(=O)(=O)N3CCC(C)CC3)cc2)cs1`: the IC50 result was “inactive”. As to `CCCCCCC(=O)Nc1nc(-c2ccc(S(=O)(=O)N3CCC(C)CC3)cc2)cs1`, the IC50 was 4470 nM.

With `CC(C)CC(=O)Nc1nc(-c2ccc(S(=O)(=O)N3CCCC3)cc2)cs1`, the IC50 is 1640 nM. Under `Cn1c(SCC(=O)Nc2ncc(C(F)(F)F)cc2Cl)nnc1-c1ccc(Cl)cc1` stands 686 nM; under `CCCCCCC(=O)Nc1nc(-c2ccc(S(=O)(=O)N3CCCCC3C)cc2)cs1` (stereo not drawn), 4320 nM. On to `CCCCCC(=O)Nc1nc(-c2ccc(S(=O)(=O)N3CCCC3)cc2)cs1`, for which the IC50 was 141 nM. `CCC(CC)C(=O)Nc1nc(-c2ccc(S(=O)(=O)N3CCC(C)CC3)cc2)cs1`: the IC50 was 1830 nM. The figure for `CCCCCCCCCCC[C@H](C[C@@H]1OC(=O)[C@H]1CCCCCC)OC(=O)[C@@H](NC=O)C(C)C` is 107 nM; for `CCCCC(=O)Nc1nc(-c2ccc(S(=O)(=O)N3CCOCC3)cc2)cs1` it is 204 nM. Turning to `CCCCCCC(=O)Nc1nc(-c2ccc(S(=O)(=O)N(CC)CC)cc2)cs1`, the IC50 was 1390 nM.

The values above are taken from PubChem BioAssay AID652287 (Sanford-Burnham Center for Chemical Genomics, 2013).
